Screens as filed in PubChem.
Rows were chosen to be rich in hits. Some 5.2% of all compounds tested hit in one or more screens of this group.
ALR H2O2 inh: inhibitors of human ALR sulfhydryl oxidase, primary screen, biochemical, H2O2 detection, HRP-luminol luminescence, single point; FAD-linked sulfhydryl oxidase ALR (Homo sapiens), P55789; purified ALR, DTT oxidation; inhibition, % (concentration not given with the values); 3.8% of 290,000 active;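 active = mean replicate inhibition above about 79%, with every replicate also reaching it, limit read from the data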
Target sequence (P55789 whole entry, looked up): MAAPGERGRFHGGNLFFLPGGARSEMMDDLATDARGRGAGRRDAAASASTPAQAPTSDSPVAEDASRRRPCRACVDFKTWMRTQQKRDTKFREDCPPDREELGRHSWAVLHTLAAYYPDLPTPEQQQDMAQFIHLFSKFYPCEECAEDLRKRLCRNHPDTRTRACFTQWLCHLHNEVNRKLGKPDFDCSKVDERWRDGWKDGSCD
EBNA-1 inh: EBNA-1 DNA-binding inhibitors, primary screen, biochemical, fluorescence polarization. inhibition, % at 14.8 µM. 0.34% of 300,000 active; in the data active = inhibition above about 28%
ZTA DNA inh: counter-screen for EBNA-1 inhibitors: inhibitors of Epstein-Barr virus ZTA. P03206. ZTA-DNA binding, fluorescence polarization. inhibition, % at 11 µM. 0.15% of 320,000 active; in the data active = inhibition above about 33%
Target sequence (P03206 whole entry, looked up): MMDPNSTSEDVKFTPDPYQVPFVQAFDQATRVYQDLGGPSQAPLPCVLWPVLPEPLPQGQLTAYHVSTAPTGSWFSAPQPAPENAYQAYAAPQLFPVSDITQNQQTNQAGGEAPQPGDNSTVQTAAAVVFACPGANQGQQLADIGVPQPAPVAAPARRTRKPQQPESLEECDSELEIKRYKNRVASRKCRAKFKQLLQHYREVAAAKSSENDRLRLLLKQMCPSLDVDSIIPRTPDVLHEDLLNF
PfM18AAP inh: PfM18AAP inhibitors, malaria aminopeptidase, primary screen, biochemical, QFRET, recombinant enzyme; M18 aspartyl aminopeptidase (Plasmodium falciparum 3D7); H-Glu-NHMec fluorogenic cleavage; inhibition, % at 7.35 µM; 1.2% of 290,000 active; AID 1822, 2009;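 active = inhibition above the campaign mean inhibition over all tested compounds plus 3 SD, cut at about 28% in these data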;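 also: 0% = plate median of test compound wells and 100% = 2 mM ZnCl2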
HCV NS3 hel inh: inhibitors of HCV NS3 helicase, primary screen, biochemical, Cy5 molecular beacon fluorescence; Hepatitis C virus NS3 helicase; NS3 helicase DNA unwinding; inhibition, % at 10.9 µM; 0.56% of 290,000 active;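 active = inhibition above the mean of all tested compounds plus 3 SD, set per campaign, cut at about 35% in these data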;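 also: 0% = DMSO wells and 100% = thioflavine S control wells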
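System: Hepatitis C virus NS3 helicase domain fragment enzyme | Reagent: Annealed dual-labelled DNA beacon duplex, ATP-started | Compound dosing: 10.9 µM single point, 0.8% DMSO | Incubation: 1 h reaction at 25 °C, ATP-initiated | Technique: Cy5 fluorescence | Evaluation: Percent inhibition from t60/t0 fluorescence ratio | Benchmarks: Low DMSO, high thioflavine S at 110 µM | Replication: Singlicate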
core dimer inh: inhibitors of HCV core protein dimerization, primary screen, biochemical, TR-FRET, high-throughput. TR-FRET GST/Flag-core106 dimerization, 1536-well. inhibition, % at 5 µM. 0.33% of 300,000 active. AID 1899, 2009;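 active = inhibition above the mean of all tested compounds plus 3 SD, set per screening campaign, cut at about 45% in these data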
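System – GST-tagged and Flag-tagged HCV core protein residues 1-106 · Repeats – one well for each compound · Technique – TR-FRET 671 and 617 nm emission · Doses – one concentration, 5 µM, in 0.5% DMSO · Times – 4 h, 22.5 °C incubation · Also added – Eu donor and XL665 acceptor anti-tag antibodies · Measure – percent inhibition of core106 dimerization signal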
* = called active by the depositor.

How did CCOC(=O)N1CCN(C(=O)c2cn(C)c3ccc(S(=O)(=O)N(C)C4CCCCC4)cc3c2=O)CC1 do in these assays?
ALR H2O2 inh: -35.2; EBNA-1 inh: 5.3; ZTA DNA inh: 2.3; PfM18AAP inh: -1.3; HCV NS3 hel inh: -4.8; core dimer inh: 5.0

How did Oc1ccc2c(c1)oc1cc(O)ccc12 do in these assays?
ALR H2O2 inh: 98.8*; EBNA-1 inh: -0.5; ZTA DNA inh: 4.0; PfM18AAP inh: 3.8; HCV NS3 hel inh: -0.1; core dimer inh: -10.3

How did CCCCn1c(N)c(N(CCOC)C(=O)COC(=O)CSc2cc(C)c3ccccc3n2)c(=O)[nH]c1=O do in these assays?
ALR H2O2 inh: -8.8; EBNA-1 inh: 2.8; ZTA DNA inh: 13.1; core dimer inh: 1.8

How did Cc1coc2c(C)c3oc(=O)c(CCC(=O)N(C)CC(=O)O)c(C)c3cc12 do in these assays?
ALR H2O2 inh: 8.0; EBNA-1 inh: -11.3; ZTA DNA inh: -17.0; PfM18AAP inh: 3.0; HCV NS3 hel inh: 11.8; core dimer inh: -1.5

How did S=C(Nc1nc2c(s1)CCCC2)NC1CC1 do in these assays?
ALR H2O2 inh: 85.9*; PfM18AAP inh: 14.9; HCV NS3 hel inh: 0.5

Results for COc1ccc(C(=O)N/N=C/c2ccc(N3CCOCC3)s2)cc1OC ?
ALR H2O2 inh: 93.1*; ZTA DNA inh: 2.7

Results for Cn1cc(/C=N/NC(=O)c2cc3cc(Br)ccc3o2)c2ccccc21 ?
ALR H2O2 inh: -7.6; EBNA-1 inh: 0.4; ZTA DNA inh: -1.8; PfM18AAP inh: 3.0; HCV NS3 hel inh: -9.9; core dimer inh: -0.1

How did CC(=O)SCC(=O)N=c1sc2cc(F)ccc2n1C do in these assays?
ALR H2O2 inh: 99.0*; EBNA-1 inh: -3.2; ZTA DNA inh: 5.5; PfM18AAP inh: -10.6; HCV NS3 hel inh: -1.6; core dimer inh: 3.6

What do the screens show for `CCC(c1nnnn1CCOC)N(Cc1ccc(C)cc1)Cc1cc2cc(OC)ccc2[nH]c1=O` (stereo not drawn)?
ALR H2O2 inh: -33.0; EBNA-1 inh: 0.2; ZTA DNA inh: 3.4; PfM18AAP inh: 1.2; HCV NS3 hel inh: -11.5; core dimer inh: 9.6

What do the screens show for `COCCCNc1nc2c([nH]1)c(=O)[nH]c(=O)n2C`?
ALR H2O2 inh: 3.7; EBNA-1 inh: -2.9; ZTA DNA inh: 3.5; PfM18AAP inh: 22.5; HCV NS3 hel inh: 4.3; core dimer inh: -2.1

Results for C(=N\Nc1ccccn1)/c1c[nH]c2ccccc12 ?
ALR H2O2 inh: 98.9*; EBNA-1 inh: 1.1; ZTA DNA inh: -1.9; PfM18AAP inh: 21.2; HCV NS3 hel inh: 5.6; core dimer inh: -14.7

What do the screens show for `CN(C)c1ccc(NC(=O)COC(=O)CNC(=O)c2cccs2)cc1`?
ALR H2O2 inh: 95.9*; ZTA DNA inh: 4.9

What do the screens show for `COC(=O)c1ccc(NC2=C(Cl)C(=O)OC2OC(=O)c2ccccc2)cc1` (stereo not drawn)?
ALR H2O2 inh: 97.0*; EBNA-1 inh: -3.6; ZTA DNA inh: 2.6; PfM18AAP inh: 8.6; HCV NS3 hel inh: 1.3; core dimer inh: -2.2

What do the screens show for `Nc1ccccc1Sc1c[nH]c2ccccc12`?
ALR H2O2 inh: 99.2*; EBNA-1 inh: 9.5; ZTA DNA inh: 5.0; PfM18AAP inh: 12.7; HCV NS3 hel inh: -1.0; core dimer inh: -6.3

Results for O=C(O)CC1S/C(=N/N=C/c2ccc(-c3ccc(Cl)cc3[N+](=O)[O-])o2)NC1=O (stereo not drawn) ?
ALR H2O2 inh: 82.2*; EBNA-1 inh: 14.6; ZTA DNA inh: -2.2; PfM18AAP inh: 26.9; HCV NS3 hel inh: 23.2; core dimer inh: -5.4

What do the screens show for `COc1ccc(-n2nnnc2S(=O)(=O)Cc2ccc(C(=O)O)cc2)cc1`?
ALR H2O2 inh: 97.9*; EBNA-1 inh: -4.0; ZTA DNA inh: 0.0; PfM18AAP inh: -97.8; HCV NS3 hel inh: -1.1; core dimer inh: -0.5

What do the screens show for `COc1ccc(-c2nc(CS(=O)(=O)CC(=O)NCCc3cc(OC)ccc3OC)c(C)o2)cc1`?
ALR H2O2 inh: 98.6*; EBNA-1 inh: -12.8; ZTA DNA inh: -7.7; PfM18AAP inh: -1.4; HCV NS3 hel inh: -2.1; core dimer inh: -2.9

What do the screens show for `CN(C)CCCNC(=O)c1cc(C(=O)c2cccc(Cl)c2Cl)c[nH]1`?
ALR H2O2 inh: -3.9; EBNA-1 inh: 2.7; ZTA DNA inh: 9.7; PfM18AAP inh: 0.0; HCV NS3 hel inh: -19.7; core dimer inh: 5.5

What do the screens show for `O=C(NCCC(=O)N(CCc1ccccc1)Cc1ccccc1)c1ccc([N+](=O)[O-])cc1`?
ALR H2O2 inh: 0.2; EBNA-1 inh: 3.8; ZTA DNA inh: -4.4; core dimer inh: -0.3

Results for Nc1c(-c2ccccc2)cnn1-c1cccc([N+](=O)[O-])c1 ?
ALR H2O2 inh: 87.9*; EBNA-1 inh: -5.2; ZTA DNA inh: 3.6; PfM18AAP inh: -6.8; HCV NS3 hel inh: -8.6; core dimer inh: -4.3

How did CC(C)Cn1c(N)c(C(=O)COC(=O)CC23CC4CC(CC(C4)C2)C3)c(=O)n(C)c1=O do in these assays?
ALR H2O2 inh: -0.5; EBNA-1 inh: -4.3; ZTA DNA inh: 3.1; PfM18AAP inh: -11.1; HCV NS3 hel inh: -3.8; core dimer inh: 13.7

What do the screens show for `CCCCCc1c(O)nc(SCC(=O)O)[nH]c1=O`?
PfM18AAP inh: 11.9; HCV NS3 hel inh: 18.4

How did S=c1[nH]nc(-c2cccc(Cl)c2)n1/N=C/c1ccco1 do in these assays?
ALR H2O2 inh: 97.1*; EBNA-1 inh: 9.4; ZTA DNA inh: -17.9; PfM18AAP inh: 14.6; HCV NS3 hel inh: 22.3; core dimer inh: 11.0

Results for CCOC(=O)c1sc(NNC(=O)c2ccc(F)cc2)nc1C ?
ALR H2O2 inh: 10.4; EBNA-1 inh: -3.3; ZTA DNA inh: 1.9; PfM18AAP inh: 28.2*; HCV NS3 hel inh: 6.3; core dimer inh: 1.1

What do the screens show for `NNCCc1ccccc1`?
ALR H2O2 inh: 99.1*; EBNA-1 inh: 5.3; ZTA DNA inh: -4.6; PfM18AAP inh: -2.3; HCV NS3 hel inh: -2.9; core dimer inh: -6.5

How did Cc1oc(-c2ccc(Cl)cc2)nc1CN1CCC(C(=O)NCc2cccnc2)CC1 do in these assays?
ALR H2O2 inh: -5.0; EBNA-1 inh: 4.4; ZTA DNA inh: 13.0; PfM18AAP inh: 0.6; HCV NS3 hel inh: -10.9; core dimer inh: -1.5

Results for Nc1ccc2sc(N)nc2c1 ?
ALR H2O2 inh: 91.0*; ZTA DNA inh: -3.0

Results for O=C(CSc1nc(=O)n2cc(Cl)ccc2n1)Nc1ccc2c(c1)OCCO2 ?
ALR H2O2 inh: 99.0*; EBNA-1 inh: -2.1; ZTA DNA inh: -8.5; core dimer inh: 13.8

Results for O=C(/C=C/c1ccccc1[N+](=O)[O-])NCc1cccnc1 ?
EBNA-1 inh: 5.8; ZTA DNA inh: -3.5; PfM18AAP inh: -4.2; HCV NS3 hel inh: 4.9; core dimer inh: -7.3
